Converted amounts (≈) assume the structure as drawn.
Columns and labels:
Format in all cases: functional
[1] = tested on: Enterococcus faecalis; test: Antibacterial activity against Enterococcus faecalis 14-2 after 18 to 24 hrs
Method in brief: (§1)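 MIC by standard NCCLS reference procedure (M100-S11); lowest concentration of compound inhibiting visible bacterial growth after incubation at 35 °C for 18–24 h, read as complete inhibition of growth. Ciprofloxacin, levofloxacin and moxifloxacin run alongside as reference agents.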

[2] = tested on: Enterococcus faecium; test: Antibacterial activity against Enterococcus faecium 14-1 after 18 to 24 hrs; method in brief: as §1
[3] = tested on: Enterococcus faecium; test: Antibacterial activity against Enterococcus faecium 14-2 after 18 to 24 hrs; method in brief: as §1
[4] = tested on: Enterococcus faecium; test: Antibacterial activity against Enterococcus faecium 14-5 after 18 to 24 hrs; method in brief: as §1
[5] = tested on: Enterococcus faecium; test: Antibacterial activity against Enterococcus faecium 14-6 after 18 to 24 hrs; method in brief: as §1
[6] = tested on: Mycobacterium tuberculosis; test: Antimycobacterial activity against Mycobacterium tuberculosis H37Rv ATCC 27294 by alamar blue assay
Method in brief: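 Microplate Alamar Blue Assay; MIC is the lowest concentration giving ≥90% reduction in fluorescence relative to the mean of replicate bacterium-only controls. MDR strain 6133 is resistant to isoniazid and rifampicin.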

[7] = tested on: Escherichia coli; test: Antibacterial activity against Escherichia coli ATCC 25922 after 18 to 24 hrs; method in brief: as §1
[8] = tested on: Escherichia coli; test: Antibacterial activity against ESBL-positive Escherichia coli 14-1 after 18 to 24 hrs; method in brief: as §1
[9] = tested on: Escherichia coli; test: Antibacterial activity against ESBL-positive Escherichia coli 14-2 after 18 to 24 hrs; method in brief: as §1
[10] = tested on: Escherichia coli; test: Antibacterial activity against Escherichia coli 14-1 after 18 to 24 hrs; method in brief: as §1
[11] = tested on: Escherichia coli; test: Antibacterial activity against Escherichia coli 14-2 after 18 to 24 hrs; method in brief: as §1
[12] = tested on: Klebsiella pneumoniae; test: Antibacterial activity against ESBL-positive Klebsiella pneumoniae 14-17 after 18 to 24 hrs; method in brief: as §1
[13] = tested on: Klebsiella pneumoniae; test: Antibacterial activity against ESBL-positive Klebsiella pneumoniae 14-18 after 18 to 24 hrs; method in brief: as §1
[14] = tested on: Klebsiella pneumoniae; test: Antibacterial activity against ESBL-positive Klebsiella pneumoniae 14-19 after 18 to 24 hrs; method in brief: as §1
[15] = tested on: Klebsiella pneumoniae; test: Antibacterial activity against Klebsiella pneumoniae 14-1 after 18 to 24 hrs; method in brief: as §1
[16] = tested on: Klebsiella pneumoniae; test: Antibacterial activity against Klebsiella pneumoniae 14-2 after 18 to 24 hrs; method in brief: as §1
[17] = tested on: Klebsiella pneumoniae; test: Antibacterial activity against Klebsiella pneumoniae 14-3 after 18 to 24 hrs; method in brief: as §1
[18] = tested on: Klebsiella pneumoniae; test: Antibacterial activity against Klebsiella pneumoniae 14-4 after 18 to 24 hrs; method in brief: as §1
[19] = tested on: Pseudomonas aeruginosa; test: Antibacterial activity against Pseudomonas aeruginosa ATCC 27853 after 18 to 24 hrs; method in brief: as §1
[20] = tested on: Pseudomonas aeruginosa; test: Antibacterial activity against Pseudomonas aeruginosa 14-9 after 18 to 24 hrs; method in brief: as §1
[21] = tested on: Pseudomonas aeruginosa; test: Antibacterial activity against Pseudomonas aeruginosa 14-14 after 18 to 24 hrs; method in brief: as §1
[22] = tested on: Pseudomonas aeruginosa; test: Antibacterial activity against Pseudomonas aeruginosa 14-15 after 18 to 24 hrs; method in brief: as §1
[23] = tested on: Pseudomonas aeruginosa; test: Antibacterial activity against Pseudomonas aeruginosa 14-16 after 18 to 24 hrs; method in brief: as §1
[24] = tested on: Pseudomonas aeruginosa; test: Antibacterial activity against Pseudomonas aeruginosa 14-19 after 18 to 24 hrs; method in brief: as §1
[25] = tested on: Staphylococcus aureus; test: Antibacterial activity against Staphylococcus aureus CMCC 26003 after 18 to 24 hrs; method in brief: as §1
[26] = tested on: Staphylococcus aureus; test: Antibacterial activity against methicillin-sensitive Staphylococcus aureus 14-1 after 18 to 24 hrs; method in brief: as §1
[27] = tested on: Staphylococcus aureus; test: Antibacterial activity against methicillin-sensitive Staphylococcus aureus 14-2 after 18 to 24 hrs; method in brief: as §1
[28] = tested on: Staphylococcus aureus; test: Antibacterial activity against methicillin-sensitive Staphylococcus aureus 14-3 after 18 to 24 hrs; method in brief: as §1
[29] = tested on: Staphylococcus aureus; test: Antibacterial activity against methicillin-sensitive Staphylococcus aureus 14-4 after 18 to 24 hrs; method in brief: as §1
[30] = tested on: Staphylococcus aureus; test: Antibacterial activity against methicillin-resistant Staphylococcus aureus 14-4 after 18 to 24 hrs
[31] = tested on: Staphylococcus aureus; test: Antibacterial activity against methicillin-resistant Staphylococcus aureus 14-5 after 18 to 24 hrs
[32] = tested on: Staphylococcus epidermidis; test: Antibacterial activity against methicillin-sensitive Staphylococcus epidermidis 14-2 after 18 to 24 hrs; method in brief: as §1
[33] = tested on: Staphylococcus epidermidis; test: Antibacterial activity against methicillin-resistant Staphylococcus epidermidis 14-21 after 18 to 24 hrs
[34] = tested on: Staphylococcus epidermidis; test: Antibacterial activity against methicillin-resistant Staphylococcus epidermidis 14-22 after 18 to 24 hrs
[35] = tested on: Staphylococcus epidermidis; test: Antibacterial activity against methicillin-resistant Staphylococcus epidermidis 14-37 after 18 to 24 hrs
[36] = tested on: Staphylococcus epidermidis; test: Antibacterial activity against methicillin-resistant Staphylococcus epidermidis 14-39 after 18 to 24 hrs
[37] = tested on: Streptococcus pneumoniae; test: Antibacterial activity against Streptococcus pneumoniae ATCC 19615 after 18 to 24 hrs; method in brief: as §1
[38] = tested on: Enterococcus faecalis; test: Antibacterial activity against Enterococcus faecalis 14-1 after 18 to 24 hrs; method in brief: as §1

| Compound | MIC [1] [µg/mL] | MIC [2] [µg/mL] | MIC [3] [µg/mL] | MIC [4] [µg/mL] | MIC [5] [µg/mL] | MIC90 [6] [µg/mL] | MIC [7] [µg/mL] | MIC [8] [µg/mL] | MIC [9] [µg/mL] | MIC [10] [µg/mL] | MIC [11] [µg/mL] | MIC [12] [µg/mL] | MIC [13] [µg/mL] | MIC [14] [µg/mL] | MIC [15] [µg/mL] | MIC [16] [µg/mL] | MIC [17] [µg/mL] | MIC [18] [µg/mL] | MIC [19] [µg/mL] | MIC [20] [µg/mL] | also measured |
| --- | --- | --- | --- | --- | --- | --- | --- | --- | --- | --- | --- | --- | --- | --- | --- | --- | --- | --- | --- | --- | --- |
| NCC1CN(c2nc3c(cc2F)c(=O)c(C(=O)O)cn3[C@@H]2C[C@@H]2F)C/C1=N\OCc1ccc(OC(F)(F)F)cc1 (some centres undefined) | 0.5 (≈ 0.881 µM) | 4 (≈ 7.05 µM) | 4 (≈ 7.05 µM) | 8 (≈ 14.1 µM) | 4 (≈ 7.05 µM) | 0.987 (≈ 1.74 µM) | 2 (≈ 3.52 µM) | 8 (≈ 14.1 µM) | 128 (≈ 226 µM) | 128 (≈ 226 µM) | 128 (≈ 226 µM) | 32 (≈ 56.4 µM) | 32 (≈ 56.4 µM) | 128 (≈ 226 µM) | 128 (≈ 226 µM) | 128 (≈ 226 µM) | 128 (≈ 226 µM) | 128 (≈ 226 µM) | 16 (≈ 28.2 µM) | 16 (≈ 28.2 µM) | MIC [21]: 32 µg/mL (≈ 56.4 µM); MIC [22]: 32 µg/mL (≈ 56.4 µM); MIC [23]: 32 µg/mL (≈ 56.4 µM); MIC [24]: 16 µg/mL (≈ 28.2 µM); MIC [25]: < 0.008 µg/mL; MIC [26]: 4 µg/mL (≈ 7.05 µM); MIC [27]: 0.03 µg/mL (≈ 0.0529 µM); MIC [28]: 0.015 µg/mL (≈ 0.0264 µM); MIC [29]: 0.06 µg/mL (≈ 0.106 µM); MIC [30]: 16 µg/mL (≈ 28.2 µM); MIC [31]: 4 µg/mL (≈ 7.05 µM); MIC [32]: 16 µg/mL (≈ 28.2 µM); MIC [33]: 8 µg/mL (≈ 14.1 µM); MIC [34]: 8 µg/mL (≈ 14.1 µM); MIC [35]: 8 µg/mL (≈ 14.1 µM); MIC [36]: 8 µg/mL (≈ 14.1 µM); MIC [37]: 0.015 µg/mL (≈ 0.0264 µM); MIC [38]: 32 µg/mL (≈ 56.4 µM) |
| Cc1ccc(CO/N=C2\CN(c3nc4c(cc3F)c(=O)c(C(=O)O)cn4[C@@H]3C[C@@H]3F)CC2CN)cc1 (some centres undefined) | < 0.008 | 0.5 (≈ 1.01 µM) | 0.5 (≈ 1.01 µM) | 8 (≈ 16.1 µM) | 4 (≈ 8.04 µM) | < 0.25 | < 0.008 | 2 (≈ 4.02 µM) | 64 (≈ 129 µM) | 16 (≈ 32.2 µM) | 32 (≈ 64.3 µM) | 8 (≈ 16.1 µM) | 8 (≈ 16.1 µM) | 128 (≈ 257 µM) | 64 (≈ 129 µM) | 128 (≈ 257 µM) | 64 (≈ 129 µM) | 128 (≈ 257 µM) | 4 (≈ 8.04 µM) | 8 (≈ 16.1 µM) | MIC [21]: 8 µg/mL (≈ 16.1 µM); MIC [22]: 8 µg/mL (≈ 16.1 µM); MIC [23]: 8 µg/mL (≈ 16.1 µM); MIC [24]: 8 µg/mL (≈ 16.1 µM); MIC [25]: < 0.008 µg/mL; MIC [26]: 2 µg/mL (≈ 4.02 µM); MIC [27]: < 0.008 µg/mL; MIC [28]: < 0.008 µg/mL; MIC [29]: 0.015 µg/mL (≈ 0.0302 µM); MIC [30]: 8 µg/mL (≈ 16.1 µM); MIC [31]: 4 µg/mL (≈ 8.04 µM); MIC [32]: 8 µg/mL (≈ 16.1 µM); MIC [33]: 4 µg/mL (≈ 8.04 µM); MIC [34]: 2 µg/mL (≈ 4.02 µM); MIC [35]: 8 µg/mL (≈ 16.1 µM); MIC [36]: 16 µg/mL (≈ 32.2 µM); MIC [37]: < 0.008 µg/mL; MIC [38]: 32 µg/mL (≈ 64.3 µM) |
| NCC1CN(c2nc3c(cc2F)c(=O)c(C(=O)O)cn3[C@@H]2C[C@@H]2F)C/C1=N\OCc1ccc([N+](=O)[O-])cc1 (some centres undefined) | 0.25 (≈ 0.473 µM) | 4 (≈ 7.57 µM) | 4 (≈ 7.57 µM) | 8 (≈ 15.1 µM) | 4 (≈ 7.57 µM) | 0.467 (≈ 0.884 µM) | 0.25 (≈ 0.473 µM) | 4 (≈ 7.57 µM) | > 128 | 128 (≈ 242 µM) | 128 (≈ 242 µM) | 8 (≈ 15.1 µM) | 16 (≈ 30.3 µM) | 128 (≈ 242 µM) | 128 (≈ 242 µM) | 128 (≈ 242 µM) | 128 (≈ 242 µM) | 128 (≈ 242 µM) | 4 (≈ 7.57 µM) | 4 (≈ 7.57 µM) | MIC [21]: 16 µg/mL (≈ 30.3 µM); MIC [22]: 16 µg/mL (≈ 30.3 µM); MIC [23]: 16 µg/mL (≈ 30.3 µM); MIC [24]: 16 µg/mL (≈ 30.3 µM); MIC [25]: 0.015 µg/mL (≈ 0.0284 µM); MIC [26]: 4 µg/mL (≈ 7.57 µM); MIC [27]: 0.06 µg/mL (≈ 0.114 µM); MIC [28]: 0.03 µg/mL (≈ 0.0568 µM); MIC [29]: 0.125 µg/mL (≈ 0.237 µM); MIC [30]: 128 µg/mL (≈ 242 µM); MIC [31]: 4 µg/mL (≈ 7.57 µM); MIC [32]: 128 µg/mL (≈ 242 µM); MIC [33]: 16 µg/mL (≈ 30.3 µM); MIC [34]: 8 µg/mL (≈ 15.1 µM); MIC [35]: 4 µg/mL (≈ 7.57 µM); MIC [36]: 8 µg/mL (≈ 15.1 µM); MIC [37]: 0.015 µg/mL (≈ 0.0284 µM); MIC [38]: 64 µg/mL (≈ 121 µM) |
